WT yeast gro inh – growth inhibition of WT yeast, mitochondrial fusion screen | inhibition, % at 10 µM | 190,000 tested, 2.1% active | mitochondrial fusion phenotypic screen, WT strain; in the data active = inhibition above about 58%; tested in S. cerevisiae
b-catenin transl – modulators of beta-catenin nuclear translocation; 190,000 tested, 0.3% active; nuclear translocation activity, % at 5 µM; HeLa beta-catenin nuclear translocation, immunofluorescence imaging;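 active = nuclear translocation activity above 50% at 5 µM, with a well cell count of 50 or more; inconclusive = wells under 50 cells across six images, flagged as toxic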;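 note: per-cell ratio of nuclear to cytoplasmic median beta-catenin stain intensity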
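Test system: HeLa cells, endogenous beta-catenin; Compound: single 5 µM dose plus 0.02–20 µM confirmation series; Times: compound exposure 24 h at 37°C; Signal: fluorescence imaging of beta-catenin antibody stain plus DAPI; Read-out: % activation, nuclear-to-cytoplasmic median beta-catenin signal ratio per cell.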
Pf gamet viab – inhibitors of late stage P. falciparum gametocyte viability; P. falciparum stage V gametocytes, ATP luminescence, 24 h; inhibition, % at 10.9 µM; 150,000 tested, 0.065% active;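 active = inhibition above the mean plus 3 SD of compounds within the control limits, set per campaign, cut at about 38% in these data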
MT stabilizer – stabilizes microtubules in HeLa cells; HeLa tubulin immunostaining HCS, 24 h; share of cells brighter than vehicle mean+2SD; % tubulin-high responders, % at 10 µM; 200,000 tested, 0.83% active; AID 2205;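 active = plate Z-score above 3 for both tubulin-high and condensed-nucleus cell shares, with cell loss under 80%, at 10 µM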;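 note: anti alpha tubulin signal scored within the nucleus-defined area of each cell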
KCC2 mod – KCC2 (human) Cl- transport modulation | KCC2 cells, thallium flux FluoZin-2 fluorescence | AID 1456 | B-score of Tl+ flux slope (higher = more flux/activation; lower = inhibition) at 10 µM | 190,000 tested, 2.2% active;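 active = thallium flux slope and its plate-corrected score both differing from the plate sample mean at a set confidence after two filtering rounds, in either direction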;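 note: slope of fluorescence scaled to starting intensity during 10 to 20 s after thallium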
KCC2 secondary – confirmation of human KCC2 transport modulators; shares compounds with KCC2 mod; AID 1713; normalised thallium flux (F/F0 slope) at 10 µM; HEK293-KCC2, thallium flux, FluoZin2 fluorescence; stronger effect = higher value; 3,700 tested, 15% active;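 active = thallium flux slope above the same plate's solvent-only control mean plus 3 SD; inconclusive = the two replicate wells disagree; inactive = no significant difference from solvent-only control wells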
KCC2 bumet counter – thallium flux persisting under bumetanide in KCC2 cells, counter-screen secondary assay. shares compounds with KCC2 mod. HEK293-KCC2 + bumetanide/ouabain, thallium flux FluoZin2; stronger effect = higher value. normalized thallium flux at 10 µM. 3,700 tested, 49% active. AID 1714;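 active = thallium entry rate above the same plate's blocked-transporter control wells by more than 3 SD; inconclusive = the two repeat wells disagree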;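 note: raw slope of fluorescence over initial fluorescence between 10 and 20 s after thallium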
KCC2 sec2 – KCC2 (human) modulation, second secondary assay; normalized thallium flux at 10 µM; shares compounds with KCC2 mod; 3,700 tested, 23% active; HEK293-KCC2, thallium flux FluoZin2 fluorescence; actives lie on both sides; F/F0 rise rate, 10–20 s post-thallium; AID 1715;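 active = thallium flux slope more than 3 SD above or below the plate's solvent-only control mean, mostly below; inconclusive = the two repeat wells disagreed; inactive = no significant shift from solvent-only controls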
HEK293 Tl flux – acts in parental HEK cells, KCC2 counter-screen; shares compounds with KCC2 mod; HEK293 parental cells, thallium flux FluoZin2, ouabain; baseline-ratio fluorescence slope, 10–20 s after thallium; thallium flux rate (normalised fluorescence) at 10 µM; 3,700 tested, 46% active; AID 1716;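 active = thallium flux rate significantly above the same plate's solvent-only control wells, beyond their mean plus 3 SD; inconclusive = the two replicate wells gave conflicting results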
KCC2 ouabain – modulates human KCC2 on retest with ouabain; raw Tl+ flux slope (below DMSO = inhibition, above = activation) at 10 µM; shares compounds with KCC2 mod; HEK293-KCC2, thallium flux FluoZin2 fluorescence; bidirectional: low = inhibitor, high = activator; 3,700 tested, 48% active;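 active = thallium flux slope beyond 3 SD from same-plate DMSO control mean in most replicates, usually higher, sometimes lower; inconclusive = repeat tests gave conflicting results; inactive = no significant difference from controls in most replicates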;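 note: slope of initial-normalized fluorescence between seconds 10 and 20 after thallium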
HEK293 Tl flux2 – counter-screen for KCC2 modulators: effect in parental HEK293 cells. thallium flux slope at 10 µM. 3,700 tested, 33% active. AID 1718. thallium flux FluoZin-2 fluorescence slope. shares compounds with KCC2 mod;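 active = thallium flux slope above the same plate's solvent-control mean plus 3 SD in both duplicate wells; inconclusive = duplicate wells that disagreed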;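 note: run without ouabain in cells lacking the KCC2 cotransporter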
Hits are given with their value; . = inactive; ? = inconclusive; / = not tested or not shown. Most compounds without a hit are left out; they make up all but 4% or so of the library.

SMILES	WT yeast gro inh	b-catenin transl	Pf gamet viab	MT stabilizer	KCC2 mod	KCC2 secondary	KCC2 bumet counter	KCC2 sec2	HEK293 Tl flux	KCC2 ouabain	HEK293 Tl flux2
Cc1nc(SCC(=O)NC(C)(C#N)C2CC2)c2c(-c3cccs3)csc2n1 (stereo not given)	.	.	.	.	5.1	.	0.026	.	0.013	0.033	0.011
O=C(O)c1cnc2[nH]c3ccccc3n2c1=O	/	.	.	/	.	/	/	/	/	/	/
O=C(CN1C(=O)NC(Cc2ccccc2)C1=O)Nc1ccccc1 (stereo not given)	.	/	/	.	.	/	/	/	/	/	/
CC(C)CNC(=O)CSc1nnc(-c2ccc(Cl)cc2)n1N	.	.	.	.	.	/	/	/	/	/	/
Cc1cccc(OCCc2nnc(N)s2)c1C	.	.	/	.	-5.93	.	.	0.0256	.	?	.
CC1CCN(C(=O)Cn2nnc(-c3ccc([N+](=O)[O-])cc3)n2)CC1	/	/	.	/	/	/	/	/	/	/	/
CC(/C=N/n1c(-c2ccccn2)n[nH]c1=S)=C\c1ccccc1	/	.	.	/	8.4	.	0.029	.	0.013	?	.
Cc1ccc(-c2nnn(CC(=O)N3CCCCC3)n2)cc1	/	/	.	/	/	/	/	/	/	/	/
COc1ccc(-c2coc3cc(O)cc(O)c3c2=O)cc1	.	/	/	.	.	?	.	.	.	0.016	?
O=C(CCS(=O)(=O)c1ccc(Cl)cc1)NCCc1c[nH]c2ccccc12	.	.	.	.	.	/	/	/	/	/	/
COc1cccc(CC2(CO)CCCN(Cc3ccc(C)s3)C2)c1 (stereo not given)	.	.	.	.	.	/	/	/	/	/	/
CCC(C)(C)n1nnnc1C(c1cccnc1)N1CCN(c2cccc(C(F)(F)F)c2)CC1 (stereo not given)	.	.	/	.	-3.16	.	0.00389	.	?	.	.
CCCCC(=O)NC(=S)NNC(=O)c1ccc(Cl)cc1Cl	.	.	/	.	33.2	0.00988	0.0692	0.0398	0.0476	0.0568	0.0285
CCc1ccccc1NC(=S)N=Nc1c(O)n(C)c2ccc(S(=O)(=O)N3CCOCC3)cc12	72	.	/	.	11	0.014	0.086	.	0.031	0.058	0.012
CCCCc1c(O)nc(SCC(=O)c2ccccc2)n(-c2ccccc2OC)c1=O	/	.	.	/	.	/	/	/	/	/	/
CCCCSc1nnc(-c2ccccc2N)c(=O)[nH]1	.	.	.	.	.	/	/	/	/	/	/
CN(C)CCCN(Cc1ccccc1)C(=S)Nc1cccc(C(F)(F)F)c1	.	.	.	.	.	/	/	/	/	/	/
O=[N+]([O-])c1ccc(/C=C2\CCC(C3=CCCC3)=C2N2CCOCC2)cc1	.	.	.	.	.	/	/	/	/	/	/
Cc1ccc(C(=O)Nc2ccccc2C(=O)N2CCOCC2)cc1[N+](=O)[O-]	.	.	.	.	6.9	.	.	.	.	.	.
CCN1C(=O)N(C)[C@@H](c2ccccc2)C(C(C)=O)=C1C	/	/	.	/	/	/	/	/	/	/	/
CCCN1C=CC(=CC=C(C#N)C#N)C=C1	/	.	.	/	-7.81	0.00215	-0.00144	0.0233	?	0.00659	?
C/C(CC(=O)Nc1ccc(Cl)cc1Cl)=N\NC(=O)c1cnccn1	/	.	.	/	.	/	/	/	/	/	/
C=CCNC(=O)c1ccc(OC)cc1	/	.	/	/	.	/	/	/	/	/	/
CCCn1c(N)c(C(=O)CSc2nc3ccccc3c(=O)n2Cc2ccccc2)c(=O)[nH]c1=O	.	.	.	.	40	0.016	0.08	.	0.026	0.054	0.012
O=C(COC(=O)C12CC3CC(CC(C3)C1)C2)Nc1ccccc1F	.	.	.	.	.	/	/	/	/	/	/
